Test results as given in ChEMBL document CHEMBL3853318, “Structure-Based Optimization of Potent, Selective, and Orally Bioavailable CDK8 Inhibitors Discovered by High-Throughput Screening” (J Med Chem, 2016).
Values after ≈ are worked out from the molar mass of the structure shown. Active and inactive are the calls of the source. The rule behind the calls is not given here.

How the values were obtained:
CDK8/Cyclin C = CDK8/Cyclin C (Homo sapiens, UniProt P49336); experiment: Inhibition of Alexa647 tracer binding to full length recombinant human His-tagged CDK8/cyclin C expressed in Baculovirus expression system preincubated for 20 mins followed by tracer addition and incubated in dark for 60 mins by FRET-based Lanthascreen assay
[1] = biological target: T1, Cyclin-dependent kinase 8 (Homo sapiens, UniProt P49336); experiment: Inhibition of CDK8 in human 7dF3 cells preincubated for 2 hrs followed by beta-oestradiol addition measured after 24 hrs by luciferase reporter gene assay; format: cell-based
Target sequence in this assay (P49336 whole entry): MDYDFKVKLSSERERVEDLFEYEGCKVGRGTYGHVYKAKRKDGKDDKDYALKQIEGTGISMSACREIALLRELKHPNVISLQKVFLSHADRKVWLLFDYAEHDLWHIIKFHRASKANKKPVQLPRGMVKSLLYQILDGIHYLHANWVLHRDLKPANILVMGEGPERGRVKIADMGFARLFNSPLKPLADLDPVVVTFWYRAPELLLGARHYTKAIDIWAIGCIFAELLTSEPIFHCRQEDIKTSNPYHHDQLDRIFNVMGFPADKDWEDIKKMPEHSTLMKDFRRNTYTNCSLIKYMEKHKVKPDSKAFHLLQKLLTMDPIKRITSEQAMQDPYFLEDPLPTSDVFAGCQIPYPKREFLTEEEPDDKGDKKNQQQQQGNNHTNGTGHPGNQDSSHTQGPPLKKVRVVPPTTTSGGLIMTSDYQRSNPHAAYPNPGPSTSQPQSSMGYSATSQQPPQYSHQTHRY

[2] = Intrinsic clearance in human liver microsomes at 1 uM preincubated for 5 mins followed by NADPH addition measured after 5 to 30 mins by LC-MS/MS analysis; format: ADME; details: read-out: CLH
[3] = Intrinsic clearance in rat liver microsomes at 1 uM preincubated for 5 mins followed by NADPH addition measured after 5 to 30 mins by LC-MS/MS analysis; format: ADME; details: read-out: CLH
[4] = Intrinsic clearance in mouse liver microsomes at 1 uM preincubated for 5 mins followed by NADPH addition measured after 5 to 30 mins by LC-MS/MS analysis; format: ADME; details: read-out: CLH
[5] = Apparent permeability from apical to basolateral side in human Caco2 cells at 1 uM after 2 hrs by Transwell assay; format: ADME, cell-based; details: Caco-2
[6] = Efflux ratio of permeability in human Caco2 cells at 1 uM after 2 hrs by Transwell assay; format: ADME, cell-based; details: Caco-2
[7] = Kinetic solubility of the compound; format: physicochemical; details: read-out: Kinetic_solubility
[8] = biological target: Glycogen synthase kinase-3 alpha (Homo sapiens) (UniProt P49840); experiment: Inhibition of GSK-3alpha (unknown origin) at 1 uM relative to control
[9] = biological target: T1, Cyclin-dependent kinase 8; experiment: Inhibition of CDK8 in human SW620 cells assessed as decrease in STAT1 phosphorylation at Ser727; format: cell-based, SW-620
Target sequence in this assay (P49336 whole entry): as above

[10] = biological target: T1, Cyclin-dependent kinase 8; experiment: Inhibition of CDK8 in human LS174T cells expressing beta-catenin mutant assessed as suppression of WNT pathway by luciferase reporter gene assay; format: cell-based
Target sequence in this assay (P49336 whole entry, looked up, stated change not applied): as the sequence (P49336 whole entry) above

[11] = biological target: T1, Cyclin-dependent kinase 8; experiment: Inhibition of CDK8 in human COLO205 cells expressing APC mutant assessed as suppression of WNT pathway by luciferase reporter gene assay; format: cell-based; details: colo 205
Target sequence in this assay (P49336 whole entry, looked up, stated change not applied): as the sequence (P49336 whole entry) above

[12] = biological target: T1, Cyclin-dependent kinase 8; experiment: Inhibition of CDK8 in human PA1 cells assessed as suppression of WNT3a ligand-induced WNT pathway by luciferase reporter gene assay; format: cell-based, PA-1
Target sequence in this assay (P49336 whole entry): as above

[13] = biological target: Sodium-dependent dopamine transporter (Homo sapiens, UniProt Q01959); experiment: Displacement of [3H]BTCP from human recombinant dopamine transporter expressed in CHO cells after 120 mins by scintillation counting method; format: cell-based
hERG (KCNH2) = hERG (KCNH2) (Homo sapiens, UniProt Q12809); experiment: Inhibition of human ERG at 10 uM relative to control
[14] = Thermodynamic solubility of the compound in PBS at pH 7.4; format: physicochemical; details: read-out: Therm_solubility
[15] = Thermodynamic solubility of the compound in FaSSIF at pH 6.5; format: physicochemical; details: read-out: Therm_solubility
[16] = Thermodynamic solubility of the compound in FeSSIF at pH 5; format: physicochemical; details: read-out: Therm_solubility
[17] = Inhibition of CYP450 (unknown origin); format: ADME, Homo sapiens
[18] = Fraction unbound in NMRI mouse plasma at 0.2 mg/kg, iv as bolus dose or 0.5 mg/kg, po via gavage measured over 6 hrs; format: ADME, organism-based
[19] = Fraction unbound in Wistar rat plasma at 0.2 mg/kg, iv as bolus dose or 0.5 mg/kg, po via gavage measured over 6 hrs; format: ADME, organism-based
[20] = Fraction unbound in Beagle dog plasma at 0.2 mg/kg, iv as bolus dose or 0.5 mg/kg, po via gavage measured over 48 hrs; format: ADME, organism-based, Canis lupus familiaris
[21] = Volume of distribution at steady state in NMRI mouse at 0.2 mg/kg, iv as bolus dose or 0.5 mg/kg, po via gavage measured over 6 hrs; format: ADME, organism-based; details: in vivo, read-out: Vdss
[22] = Volume of distribution at steady state in Beagle dog at 0.2 mg/kg, iv as bolus dose or 0.5 mg/kg, po via gavage measured over 48 hrs; format: ADME, organism-based, Canis lupus familiaris; details: in vivo, read-out: Vdss
[23] = Volume of distribution at steady state in Wistar rat at 0.2 mg/kg, iv as bolus dose or 0.5 mg/kg, po via gavage measured over 6 hrs; format: ADME, organism-based; details: in vivo, read-out: Vdss
[24] = Plasma clearance in NMRI mouse at 0.2 mg/kg, iv as bolus dose or 0.5 mg/kg, po via gavage measured over 6 hrs; format: ADME, organism-based
[25] = Plasma clearance in Wistar rat at 0.2 mg/kg, iv as bolus dose or 0.5 mg/kg, po via gavage measured over 6 hrs; format: ADME, organism-based
[26] = Plasma clearance in Beagle dog at 0.2 mg/kg, iv as bolus dose or 0.5 mg/kg, po via gavage measured over 48 hrs; format: ADME, organism-based, Canis lupus familiaris
[27] = Half life in NMRI mouse at 0.2 mg/kg, iv as bolus dose or 0.5 mg/kg, po via gavage; format: ADME, organism-based; details: in vivo
[28] = Half life in Wistar rat at 0.2 mg/kg, iv as bolus dose or 0.5 mg/kg, po via gavage; format: ADME, organism-based; details: in vivo
[29] = Half life in Beagle dog at 0.2 mg/kg, iv as bolus dose or 0.5 mg/kg, po via gavage; format: ADME, organism-based, Canis lupus familiaris; details: in vivo
[30] = Oral bioavailability in NMRI mouse at 0.5 mg/kg via gavage measured over 6 hrs measured over 6 hrs; format: ADME, organism-based; details: in vivo
[31] = Oral bioavailability in Wistar rat at 0.5 mg/kg via gavage measured over 6 hrs; format: ADME, organism-based; details: in vivo
[32] = Oral bioavailability in Beagle dog at 0.5 mg/kg via gavage measured over 48 hrs; format: ADME, organism-based, Canis lupus familiaris; details: in vivo
[33] = Plasma clearance in NMRI mouse at 0.2 mg/kg, iv as bolus dose or 0.5 mg/kg, po via gavage measured over 6 hrs relative to hepatic blood flow; format: ADME, organism-based, Liver; details: in vivo
[34] = Plasma clearance in Wistar rat at 0.2 mg/kg, iv as bolus dose or 0.5 mg/kg, po via gavage measured over 6 hrs relative to hepatic blood flow; format: ADME, organism-based, Liver; details: in vivo
[35] = Plasma clearance in Beagle dog at 0.2 mg/kg, iv as bolus dose or 0.5 mg/kg, po via gavage measured over 48 hrs relative to hepatic blood flow; format: ADME, organism-based, Canis lupus familiaris, Liver; details: in vivo
[36] = Antitumor activity against human SW620 cells xenografted in NCr athymic mouse assessed as tumor growth inhibition at 50 mg/kg, po bid administered for 16 days relative to control; format: functional, SW-620
Method in brief: (§1)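 Female NCr athymic mice bearing SW620 human colorectal carcinoma xenografts were dosed orally for 16 days. Growth inhibition was expressed as T/C ratio based on final tumor weights versus vehicle controls.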

[37] = Antitumor activity against human SW620 cells xenografted in NCr athymic mouse assessed as tumor growth inhibition at 100 mg/kg, po qd administered for 16 days relative to control; format: functional, SW-620; method in brief: as §1
Mus musculus [38] = experiment: Toxicity in NCr athymic mouse xenografted with human SW620 cells assessed as drug tolerance at 50 mg/kg, po bid administered for 16 days; format: organism-based, SW-620; details: in vivo, 384 h
Method in brief: (§2)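 Female NCr athymic mice bearing SW620 colorectal xenografts received oral treatment for 16 days. Body weights were recorded and expressed as % of day 0 values.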

Mus musculus [39] = experiment: Toxicity in NCr athymic mouse xenografted with human SW620 cells assessed as drug tolerance at 100 mg/kg, po qd administered for 16 days; format: organism-based, SW-620; details: in vivo, 384 h; method in brief: as §2
Mus musculus [40] = experiment: Toxicity in NCr athymic mouse xenografted with human SW620 cells assessed as effect on body weight at 100 mg/kg, po qd administered for 16 days; format: organism-based, SW-620; details: in vivo, 384 h; method in brief: as §2
Mus musculus [41] = experiment: Toxicity in NCr athymic mouse xenografted with human SW620 cells assessed as body weight loss at 50 mg/kg, po bid administered for 16 days; format: organism-based, SW-620; details: in vivo, 384 h; method in brief: as §2
Mus musculus [42] = experiment: In vivo inhibition of CDK8-mediated STAT1 phosphorylation at Ser727 in human SW620 cells xenografted in NCr athymic mouse at 100 mg/kg, po qd administered for 16 days measured 2 to 24 hrs post last dose by immunoassay; format: functional, organism-based; details: SW-620
Method in brief: (§3)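 SW620 xenografts in female NCr athymic mice were dosed orally for 16 days. Phospho-STAT1 Ser727 was measured by Luminex immunoassay, normalized to total STAT1 and expressed as % of vehicle controls at each time point (2 h to 24 h after dosing).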

Mus musculus [43] = experiment: In vivo inhibition of CDK8-mediated STAT1 phosphorylation at Ser727 in human SW620 cells xenografted in NCr athymic mouse at 50 mg/kg, po bid administered for 16 days measured 2 to 24 hrs post last dose by immunoassay; format: functional, organism-based; details: SW-620; method in brief: as §3
7dF3 = experiment: Ratio of IC50 for CDK8 in human 7dF3 cells to IC50 for Alexa647 tracer binding to full length recombinant human His-tagged CDK8/cyclin C; format: cell-based

Sequence of CDK8/Cyclin C (P49336 whole entry): as above
Sequence of CDK8/Cyclin C (P24863 whole entry, further chain): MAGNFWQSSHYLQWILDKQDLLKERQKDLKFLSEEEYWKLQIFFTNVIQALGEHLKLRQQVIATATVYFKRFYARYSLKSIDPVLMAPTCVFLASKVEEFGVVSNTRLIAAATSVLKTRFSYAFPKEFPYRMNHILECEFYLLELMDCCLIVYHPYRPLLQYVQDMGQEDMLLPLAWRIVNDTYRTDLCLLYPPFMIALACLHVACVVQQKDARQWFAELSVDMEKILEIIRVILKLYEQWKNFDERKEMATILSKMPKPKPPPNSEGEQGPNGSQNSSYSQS
Sequence of Glycogen synthase kinase-3 alpha (Homo sapiens) (P49840 2-483 limits assumed): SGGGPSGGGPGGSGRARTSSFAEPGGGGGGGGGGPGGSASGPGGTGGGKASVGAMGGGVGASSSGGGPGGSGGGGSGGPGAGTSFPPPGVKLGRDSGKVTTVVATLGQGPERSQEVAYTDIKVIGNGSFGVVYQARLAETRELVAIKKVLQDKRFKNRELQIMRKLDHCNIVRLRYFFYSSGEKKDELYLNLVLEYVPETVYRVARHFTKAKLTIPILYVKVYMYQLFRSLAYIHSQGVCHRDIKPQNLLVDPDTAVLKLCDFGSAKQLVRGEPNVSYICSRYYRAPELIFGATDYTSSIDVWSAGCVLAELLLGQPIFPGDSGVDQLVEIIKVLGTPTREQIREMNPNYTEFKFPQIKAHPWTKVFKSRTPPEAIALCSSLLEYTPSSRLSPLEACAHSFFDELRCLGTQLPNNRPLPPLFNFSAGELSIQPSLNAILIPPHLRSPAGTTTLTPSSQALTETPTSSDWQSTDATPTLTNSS
Sequence of Sodium-dependent dopamine transporter (Q01959 whole entry): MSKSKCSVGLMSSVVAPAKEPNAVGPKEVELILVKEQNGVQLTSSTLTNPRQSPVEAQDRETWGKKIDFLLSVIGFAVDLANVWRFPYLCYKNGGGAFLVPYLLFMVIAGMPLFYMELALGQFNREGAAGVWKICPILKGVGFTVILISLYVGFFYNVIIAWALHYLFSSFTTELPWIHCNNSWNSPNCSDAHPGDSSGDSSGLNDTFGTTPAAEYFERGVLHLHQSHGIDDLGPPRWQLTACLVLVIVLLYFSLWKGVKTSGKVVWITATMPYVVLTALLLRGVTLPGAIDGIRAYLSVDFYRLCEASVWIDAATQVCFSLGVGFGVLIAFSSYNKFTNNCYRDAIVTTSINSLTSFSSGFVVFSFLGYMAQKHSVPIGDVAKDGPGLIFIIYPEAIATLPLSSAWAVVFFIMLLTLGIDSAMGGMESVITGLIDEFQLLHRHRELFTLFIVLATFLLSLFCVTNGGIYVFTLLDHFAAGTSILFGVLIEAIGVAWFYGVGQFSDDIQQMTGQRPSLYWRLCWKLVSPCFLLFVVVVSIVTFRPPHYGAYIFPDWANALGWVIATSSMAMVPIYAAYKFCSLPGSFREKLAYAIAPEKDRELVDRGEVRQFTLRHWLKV
Sequence of hERG (KCNH2) (Q12809 whole entry): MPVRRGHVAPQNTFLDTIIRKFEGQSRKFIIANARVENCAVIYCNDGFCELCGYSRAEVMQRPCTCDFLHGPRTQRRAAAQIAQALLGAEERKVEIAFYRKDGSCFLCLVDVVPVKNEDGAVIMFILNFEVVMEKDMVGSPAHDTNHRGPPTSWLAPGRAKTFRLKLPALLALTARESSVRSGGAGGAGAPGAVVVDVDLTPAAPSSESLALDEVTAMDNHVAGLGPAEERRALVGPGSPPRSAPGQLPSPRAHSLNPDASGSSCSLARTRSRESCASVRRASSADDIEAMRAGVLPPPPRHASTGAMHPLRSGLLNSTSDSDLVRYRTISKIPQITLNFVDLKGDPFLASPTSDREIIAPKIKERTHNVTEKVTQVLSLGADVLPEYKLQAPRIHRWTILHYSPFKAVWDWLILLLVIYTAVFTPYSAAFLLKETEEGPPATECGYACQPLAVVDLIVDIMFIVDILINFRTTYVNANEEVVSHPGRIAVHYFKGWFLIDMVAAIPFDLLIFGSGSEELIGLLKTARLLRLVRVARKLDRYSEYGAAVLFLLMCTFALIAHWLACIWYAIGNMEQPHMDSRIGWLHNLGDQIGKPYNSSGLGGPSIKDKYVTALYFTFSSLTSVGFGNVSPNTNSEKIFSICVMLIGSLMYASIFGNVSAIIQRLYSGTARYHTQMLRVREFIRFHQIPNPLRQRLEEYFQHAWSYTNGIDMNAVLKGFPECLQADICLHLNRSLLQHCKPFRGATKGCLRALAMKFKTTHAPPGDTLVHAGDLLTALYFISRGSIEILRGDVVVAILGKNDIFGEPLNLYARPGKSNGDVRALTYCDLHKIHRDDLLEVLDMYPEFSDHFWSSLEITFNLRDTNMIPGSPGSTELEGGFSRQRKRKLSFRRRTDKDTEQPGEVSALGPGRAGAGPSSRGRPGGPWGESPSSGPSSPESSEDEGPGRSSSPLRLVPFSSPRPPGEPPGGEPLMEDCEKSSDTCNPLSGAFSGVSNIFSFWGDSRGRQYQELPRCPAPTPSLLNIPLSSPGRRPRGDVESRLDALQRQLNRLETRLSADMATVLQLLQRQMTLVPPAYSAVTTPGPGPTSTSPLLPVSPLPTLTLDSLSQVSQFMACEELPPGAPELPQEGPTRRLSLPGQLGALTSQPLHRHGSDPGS

Molecule `Cc1n[nH]c2ncc(C(=O)N3CCC[C@H]3c3ccc(Cl)cc3)cc12` has an IC50 (CDK8/Cyclin C) of 2.6 nM, an IC50 [1] of 6.5 nM and a microsomal CLint at 1 µM [2] of 45 µL/min/mg. It also gave a microsomal CLint at 1 µM [3] of less than 10 µL/min/mg, a microsomal CLint at 1 µM [4] of less than 10 µL/min/mg and a Papp A→B at 2 h, 1 µM [5] of 44 ×10⁻⁶ cm/s. The efflux ratio at 2 h, 1 µM [6] was 1.5, the solubility kinetic [7] was greater than 200 µM and the inhibition [8] was greater than 50%. It also gave an IC50 [9] of 8 nM, an IC50 [10] of 32 nM and an IC50 [11] of 9 nM. For the same molecule, the IC50 [12] was 52 nM, the IC50 [13] was 8500 nM and the inhibition at 10 µM (hERG (KCNH2)) was 18%. The solubility thermodynamic [14] was 399 µg/mL (≈ 1170 µM), the solubility thermodynamic [15] was 628 µg/mL (≈ 1840 µM) and the solubility thermodynamic [16] was 836 µg/mL (≈ 2450 µM). For the same molecule, the IC50 [17] was greater than 20000 nM, the fraction unbound at 6 h [18] was 0.13 and the fraction unbound at 6 h [19] was 0.19. It also gave a fraction unbound at 48 h [20] of 0.5, a Vd [21] of 0.59 L/kg and a Vd [22] of 1.47 L/kg. It also gave a Vd [23] of 1.62 L/kg, a clearance [24] of 22.8 mL/min/kg and a clearance [25] of 25 mL/min/kg. It also gave a clearance [26] of 22.5 mL/min/kg, a half-life [27] of 27 min and a half-life [28] of 51.6 min. The half-life [29] was 49.8 min, the bioavailability [30] was 25% and the bioavailability [31] was 66%. For the same molecule, the bioavailability [32] was 39%, the CL [33] was 22.5% and the CL [34] was 34.6%. It also gave a CL [35] of 53.8%, a T/C [36] of 49% and a T/C [37] of 57%. The Activity (Mus musculus [38]) was “Non-Toxic”, the Activity (Mus musculus [39]) was “Non-Toxic” and the Activity (Mus musculus [40]) was “Non-Toxic”. For the same molecule, the Activity (Mus musculus [41]) was “Non-Toxic”, the inhibition (Mus musculus [42]) was “Active” and the inhibition (Mus musculus [43]) was “Active”.

In the case of `CCOc1ccccc1CNC(=O)c1nn2c(C)ncc2s1`, the IC50 (CDK8/Cyclin C) is reported as 129 nM, the IC50 [1] is reported as 1650 nM and the microsomal CLint at 1 µM [2] is reported as greater than 1000 µL/min/mg. It also gave a microsomal CLint at 1 µM [3] of 435 µL/min/mg, a microsomal CLint at 1 µM [4] of 119 µL/min/mg and a Ratio IC50 (7dF3) of 3.
